Test results published in ChEMBL document CHEMBL5034042 (ACS Med Chem Lett, 2022).

Legend:
[1] = target: T1, Trace amine-associated receptor 1 (Homo sapiens) (UniProt Q96RJ0); test: Agonist activity at recombinant human TAAR1 expressed in CHO-K1 cells assessed as maximal increase in intracellular cAMP incubated for 30 mins by HTRF analysis relative to control; type: functional, cell-based; conditions: filed as agonist
T1 sequence (whole entry): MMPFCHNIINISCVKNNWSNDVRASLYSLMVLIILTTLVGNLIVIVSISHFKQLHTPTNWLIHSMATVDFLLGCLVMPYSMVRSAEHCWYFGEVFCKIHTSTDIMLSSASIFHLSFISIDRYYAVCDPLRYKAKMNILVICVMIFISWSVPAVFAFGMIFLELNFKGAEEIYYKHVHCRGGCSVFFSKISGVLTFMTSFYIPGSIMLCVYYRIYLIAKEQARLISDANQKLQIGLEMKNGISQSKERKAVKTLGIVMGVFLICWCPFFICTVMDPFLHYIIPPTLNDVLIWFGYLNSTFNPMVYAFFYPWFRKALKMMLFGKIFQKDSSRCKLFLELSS
Procedure, shortened: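 Maximal response (Emax) is expressed relative to a p-tyramine control applied to each plate. Values were run in triplicate under identical conditions in a single study and are reported as mean ± SEM (n = 3).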

[2] = target: T2, Trace amine-associated receptor 1 (Homo sapiens, UniProt Q96RJ0); test: Agonist activity at recombinant human TAAR1 expressed in CHO-K1 cells assessed as increase in intracellular cAMP incubated for 30 mins by HTRF analysis; type: functional, cell-based
T2 sequence (Q96RJ0 whole entry): T1 sequence (whole entry)
Procedure, shortened: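 Human TAAR1 agonism was measured in a single study under identical conditions.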

Compound | Emax [1] | EC50 [2]
NC[C@@H](O)c1ccc(O)cc1 | 108% | 4110 nM
CN(C)C[C@@H]1OCCc2ccsc21 | 112% | 203 nM
CNCCc1ccccc1 | 111% | 151 nM
NCC1OCCCc2ccsc21 (racemic) | 111% | 65 nM
CNC[C@H](O)c1ccc(O)cc1 | 113% | 4730 nM
NCC[C@@H]1OCCc2ccsc21 | 105% | 233 nM
c1cc2c(s1)[C@H](CN1CCCC1)OCC2 | 113% | 7200 nM
NCCc1ccc(Oc2ccc(O)cc2)c(I)c1 | 105% | 225 nM
NCCc1cccc(O)c1 | 109% | 339 nM
NCCc1ccc(O)c(O)c1 | 97% | 
NCCc1ccsc1 | 112% | 25 nM
NCCc1ccc(O)cc1 [TYRAMINE] | 111% | 76 nM
COc1cc(CCN)ccc1O | 101% | 308 nM
NCCc1ccccc1 [PHENETHYLAMINE] | 111% | 15 nM
NCCc1c[nH]c2ccc(O)cc12 [SEROTONIN] | 75% | 35100 nM
NC[C@H](O)c1ccc(O)cc1 | 116% | 1570 nM
CNCC1OCCc2cscc21 (configuration not stated) | 112% | 290 nM
NC[C@@H]1OCCc2ccsc21 | 110% | 3.5 nM
CNCC1OCCCc2ccsc21 (racemic) | 113% | 321 nM
NCCc1c[nH]c2ccccc12 [TRYPTAMINE] | 102% | 2210 nM
CNC[C@]1(C)OCCc2ccsc21 | 95% | 45700 nM
NCC(O)c1ccc(O)c(O)c1 (configuration not stated) | 99% | 12200 nM
NCCc1cccs1 | 113% | 8.3 nM
CNC[C@@H]1OCCc2sccc21 | 110% | 113 nM
